What was measured:
Aminopeptidase N [1] = biological target: T1, Aminopeptidase N (Sus scrofa, UniProt P15145); assay: Inhibition of pig kidney aminopeptidase N using Leu-AMC as substrate
T1 sequence (P15145 whole entry): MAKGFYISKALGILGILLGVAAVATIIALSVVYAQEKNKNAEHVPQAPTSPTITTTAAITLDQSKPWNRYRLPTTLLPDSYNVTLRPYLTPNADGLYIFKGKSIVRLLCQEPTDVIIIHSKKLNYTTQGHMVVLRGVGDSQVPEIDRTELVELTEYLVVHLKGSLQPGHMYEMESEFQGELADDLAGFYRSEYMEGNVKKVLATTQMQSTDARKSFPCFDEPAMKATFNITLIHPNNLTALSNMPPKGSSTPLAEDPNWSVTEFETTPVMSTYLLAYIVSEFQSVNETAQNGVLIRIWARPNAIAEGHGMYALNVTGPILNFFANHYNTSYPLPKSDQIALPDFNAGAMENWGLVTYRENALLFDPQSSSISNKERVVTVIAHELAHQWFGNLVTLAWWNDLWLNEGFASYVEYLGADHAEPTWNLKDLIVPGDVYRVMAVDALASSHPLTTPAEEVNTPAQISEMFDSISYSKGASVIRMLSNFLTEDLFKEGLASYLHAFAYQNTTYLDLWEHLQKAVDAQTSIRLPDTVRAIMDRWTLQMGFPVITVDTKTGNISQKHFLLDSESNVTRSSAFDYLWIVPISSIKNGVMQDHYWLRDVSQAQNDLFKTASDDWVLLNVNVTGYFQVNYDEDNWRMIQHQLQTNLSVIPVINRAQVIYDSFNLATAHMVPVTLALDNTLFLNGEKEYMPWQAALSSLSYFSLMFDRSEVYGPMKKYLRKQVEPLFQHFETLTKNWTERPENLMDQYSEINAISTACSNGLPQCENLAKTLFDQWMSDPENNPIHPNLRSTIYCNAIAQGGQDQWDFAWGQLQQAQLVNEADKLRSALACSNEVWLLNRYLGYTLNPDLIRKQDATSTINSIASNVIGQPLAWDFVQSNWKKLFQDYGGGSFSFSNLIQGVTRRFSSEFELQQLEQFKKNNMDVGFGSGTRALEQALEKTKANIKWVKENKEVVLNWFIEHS

Cytosol aminopeptidase = Cytosol aminopeptidase (Homo sapiens, UniProt P28838); assay: Inhibition of leucine aminopeptidase
Cytosol aminopeptidase, sequence (P28838 whole entry): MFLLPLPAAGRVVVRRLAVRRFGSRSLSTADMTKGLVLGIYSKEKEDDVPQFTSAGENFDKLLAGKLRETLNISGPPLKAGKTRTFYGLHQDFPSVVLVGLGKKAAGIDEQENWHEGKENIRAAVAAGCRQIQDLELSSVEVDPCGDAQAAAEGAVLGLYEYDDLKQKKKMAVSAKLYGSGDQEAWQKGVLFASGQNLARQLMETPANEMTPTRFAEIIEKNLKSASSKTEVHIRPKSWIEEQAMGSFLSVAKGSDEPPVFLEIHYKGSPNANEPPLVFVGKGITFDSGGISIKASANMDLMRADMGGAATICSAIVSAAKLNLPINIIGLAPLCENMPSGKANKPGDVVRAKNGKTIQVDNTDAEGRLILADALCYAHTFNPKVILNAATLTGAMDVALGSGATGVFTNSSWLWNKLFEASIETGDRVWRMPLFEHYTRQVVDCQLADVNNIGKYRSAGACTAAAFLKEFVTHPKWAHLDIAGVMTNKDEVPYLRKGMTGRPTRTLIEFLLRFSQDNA

Aminopeptidase N [2] = biological target: Aminopeptidase N (Homo sapiens, UniProt P15144); assay: Inhibition of aminopeptidase N
Aminopeptidase N (Homo sapiens, UniProt P15144), sequence (P15144 whole entry): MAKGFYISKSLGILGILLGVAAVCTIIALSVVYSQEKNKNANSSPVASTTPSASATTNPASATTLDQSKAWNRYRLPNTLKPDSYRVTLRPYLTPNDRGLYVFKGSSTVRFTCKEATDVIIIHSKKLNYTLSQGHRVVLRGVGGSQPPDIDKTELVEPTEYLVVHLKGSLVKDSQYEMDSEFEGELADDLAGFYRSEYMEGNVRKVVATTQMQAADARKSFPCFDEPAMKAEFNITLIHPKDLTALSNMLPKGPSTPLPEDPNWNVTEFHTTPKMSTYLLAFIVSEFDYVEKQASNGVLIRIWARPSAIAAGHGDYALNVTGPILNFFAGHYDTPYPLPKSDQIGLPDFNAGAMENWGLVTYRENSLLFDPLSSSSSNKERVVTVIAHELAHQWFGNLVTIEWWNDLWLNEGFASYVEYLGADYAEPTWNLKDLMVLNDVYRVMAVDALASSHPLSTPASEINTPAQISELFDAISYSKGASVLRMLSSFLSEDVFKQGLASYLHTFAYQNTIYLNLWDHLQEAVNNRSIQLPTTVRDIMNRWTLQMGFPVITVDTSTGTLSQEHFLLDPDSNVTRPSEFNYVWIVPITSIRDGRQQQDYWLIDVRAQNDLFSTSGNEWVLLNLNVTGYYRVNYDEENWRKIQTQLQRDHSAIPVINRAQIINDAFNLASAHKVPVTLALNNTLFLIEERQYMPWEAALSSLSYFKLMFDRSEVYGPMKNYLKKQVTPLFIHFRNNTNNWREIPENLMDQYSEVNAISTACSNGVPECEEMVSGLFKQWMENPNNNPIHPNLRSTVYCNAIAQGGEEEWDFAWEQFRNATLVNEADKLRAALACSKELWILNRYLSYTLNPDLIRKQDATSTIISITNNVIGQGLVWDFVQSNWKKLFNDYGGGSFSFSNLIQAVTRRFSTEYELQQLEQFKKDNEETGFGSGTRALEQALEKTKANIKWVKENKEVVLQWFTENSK

PANC-1 [3] = assay: Cytotoxicity against human PANC1 cells assessed as cell growth inhibition at 300 uM after 72 hrs by XTT assay relative to control; type: functional; parameters: scale not given: the % may be the effect or the level left
Summary of the method: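 PANC-1 cells cultured adherent in DMEM with 2 mM L-glutamine, 10% non-heat-inactivated FBS and penicillin–streptomycin at 37 °C, 5% CO2. Inhibitor (0–300 μM, 0.1 M NaOH stock diluted in medium) applied 72 h, with controls given matching 0.1 M NaOH. XTT incubation 4 h, A490 read, values normalised to untreated culture as percentage growth.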

HT-1080 [4] = assay: Cytotoxicity against human HT1080 cells assessed as cell growth inhibition at 300 uM after 72 hrs by XTT assay relative to control; type: functional; parameters: scale not given: the % may be the effect or the level left
Summary of the method: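 HT-1080 cells kept adherent in DMEM plus 2 mM L-glutamine, 10% heat-inactivated FBS and penicillin–streptomycin at 37 °C, 5% CO2. Exposed 72 h to inhibitor (0–300 μM; 0.1 M NaOH stock diluted in medium), with vehicle controls given matching 0.1 M NaOH. XTT staining for 4 h, absorbance at 490 nm, expressed as percentage growth relative to untreated culture.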

HT-1080 [5] = assay: Cytotoxicity against human HT1080 cells assessed as cell growth inhibition after 72 hrs by XTT assay in the presence of TNFalpha relative to control; type: functional; parameters: scale not given: the % may be the effect or the level left
Summary of the method: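 HT-1080 cells grown adherent in DMEM with 2 mM L-glutamine, 10% heat-inactivated FBS and penicillin–streptomycin at 37 °C, 5% CO2. Inhibitor (0–300 μM, from 0.1 M NaOH stock, diluted in medium) co-applied with TNF-α (0–30 μg/ml) for 72 h. Controls received matching 0.1 M NaOH. XTT added for 4 h, A490 read, normalised to untreated cells.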

PANC-1 [6] = assay: Cytotoxicity against human PANC1 cells assessed as cell growth inhibition after 72 hrs by XTT assay; type: functional; parameters: scale not given: the % may be the effect or the level left
Summary of the method: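 PANC-1 cells grown adherent in DMEM with 2 mM L-glutamine, 10% uninactivated FBS and 1% penicillin–streptomycin at 37 °C, 5% CO2. Treated 72 h with inhibitor (0–300 μM; stocks in 0.1 M NaOH, diluted in medium; vehicle controls), alone or with TNF-α (0–30 μg/ml). XTT added for 4 h; absorbance read at 490 nm and normalised to untreated cultures; mean ± one SD.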

HT-1080 [7] = assay: Cytotoxicity against human HT1080 cells assessed as cell growth inhibition after 72 hrs by XTT assay; type: functional; parameters: scale not given: the % may be the effect or the level left
Summary of the method: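 HT-1080 cells cultured adherent in DMEM with 2 mM L-glutamine, 10% heat-inactivated FBS and 1% penicillin–streptomycin at 37 °C, 5% CO2. Exposed 72 h to inhibitor (0–300 μM from 0.1 M NaOH stocks diluted in medium; NaOH vehicle controls), with or without TNF-α (0–30 μg/ml). XTT for 4 h, absorbance at 490 nm, growth expressed relative to untreated cells; mean ± one SD.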

CCCC(N)P(=O)(O)O (stereo unspecified)
IC50 (Aminopeptidase N [1]): 15 µM

CCCCC(N)P(=O)(O)O (stereo unspecified)
IC50 (Aminopeptidase N [1]): 75 µM

COc1ccc(OP(=O)(O)C(N)CCc2ccccc2)cc1 (stereo unspecified)
IC50 (Aminopeptidase N [1]): 2.9 µM

CCCCC(N)P(=O)(O)Oc1ccccc1 (stereo unspecified)
IC50 (Aminopeptidase N [1]): 5.6 µM

NC(c1ccccc1)P(=O)(O)Oc1ccccc1 (stereo unspecified)
IC50 (Aminopeptidase N [1]): 21 µM

Cc1cc(C)c(C)c(OP(=O)(O)C(C)N)c1 (stereo unspecified)
IC50 (Aminopeptidase N [1]): 14 µM

CCC(N)P(=O)(O)Oc1cc(C)ccc1C (stereo unspecified)
IC50 (Aminopeptidase N [1]): 120 µM

NC(Cc1ccccc1)P(=O)(O)O (stereo unspecified)
IC50 (Aminopeptidase N [1]): 54 µM
Ki (Cytosol aminopeptidase): 0.42 µM
Ki (Aminopeptidase N [2]): 27.5 µM

CC(C)C(N)P(=O)(O)Oc1ccccc1 (stereo unspecified)
IC50 (Aminopeptidase N [1]): 14 µM

CCCCC(N)P(=O)(O)Oc1ccc(OC)cc1 (stereo unspecified)
IC50 (Aminopeptidase N [1]): 210 µM

NC(CCc1ccccc1)P(=O)(O)Oc1ccc(C(=O)O)cc1 (stereo unspecified)
IC50 (Aminopeptidase N [1]): 22 µM

CC(C)(C)CC(C)(C)c1ccc(OP(=O)(O)C(N)CCc2ccccc2)cc1 (stereo unspecified)
IC50 (Aminopeptidase N [1]): 6.3 µM

NC(Cc1ccccc1)P(=O)(O)Oc1ccccc1 (stereo unspecified)
IC50 (Aminopeptidase N [1]): 8.2 µM
Ki (Cytosol aminopeptidase): 0.42 µM
Ki (Aminopeptidase N [2]): 27.5 µM

NC(CCc1ccccc1)P(=O)(O)Oc1ccccc1 (stereo unspecified)
IC50 (Aminopeptidase N [1]): 6.2 µM

CCc1ccc(OP(=O)(O)C(C)N)cc1 (stereo unspecified)
IC50 (Aminopeptidase N [1]): 8.3 µM

CC(N)P(=O)(O)Oc1ccc(C(C)(C)C)cc1 (stereo unspecified)
IC50 (Aminopeptidase N [1]): 8.2 µM

CCC(N)P(=O)(O)Oc1ccc(C)cc1 (stereo unspecified)
IC50 (Aminopeptidase N [1]): 7 µM

CCC(N)P(=O)(O)Oc1ccc(C)c(C)c1 (stereo unspecified)
IC50 (Aminopeptidase N [1]): 3 µM

CCC(CC)C(N)P(=O)(O)Oc1ccccc1 (stereo unspecified)
IC50 (Aminopeptidase N [1]): > 100 µM

CC(C)CC(N)P(=O)(O)Oc1ccccc1 (stereo unspecified)
IC50 (Aminopeptidase N [1]): 9.3 µM
Ki (Cytosol aminopeptidase): 0.23 µM
Ki (Aminopeptidase N [2]): 53 µM

CCCCCC(N)P(=O)(O)Oc1ccccc1 (stereo unspecified)
IC50 (Aminopeptidase N [1]): 4.8 µM

CCCCC(N)P(=O)(O)Oc1ccc(C(=O)O)cc1 (stereo unspecified)
IC50 (Aminopeptidase N [1]): 55 µM

Cc1ccc(C)c(OP(=O)(O)C(N)CCc2ccccc2)c1 (stereo unspecified)
IC50 (Aminopeptidase N [1]): 15 µM

Cc1ccc(OP(=O)(O)C(N)CCc2ccccc2)cc1C (stereo unspecified)
IC50 (Aminopeptidase N [1]): 2.2 µM

Cc1cc(C)c(C)c(OP(=O)(O)C(N)CCc2ccccc2)c1 (stereo unspecified)
IC50 (Aminopeptidase N [1]): 5 µM

CCc1ccc(OP(=O)(O)C(N)CCc2ccccc2)cc1 (stereo unspecified)
IC50 (Aminopeptidase N [1]): 13 µM

CC(C)c1ccc(OP(=O)(O)C(N)CCc2ccccc2)cc1 (stereo unspecified)
IC50 (Aminopeptidase N [1]): 0.5 µM

CC(C)(C)c1ccc(OP(=O)(O)C(N)CCc2ccccc2)cc1 (stereo unspecified)
IC50 (Aminopeptidase N [1]): 1.9 µM

CCC(N)P(=O)(O)Oc1ccc(C(C)(C)C)cc1 (stereo unspecified)
IC50 (Aminopeptidase N [1]): 1.1 µM
Activity (PANC-1 [3]): 26%
Activity (HT-1080 [4]): 36%
Activity (HT-1080 [5]): 60%

CCC(N)P(=O)(O)Oc1ccc(C(=O)O)cc1 (stereo unspecified)
IC50 (Aminopeptidase N [1]): 200 µM

CCCCC(N)P(=O)(O)Oc1ccc(C)cc1 (stereo unspecified)
IC50 (Aminopeptidase N [1]): 1 µM

CCCCC(N)P(=O)(O)Oc1ccc(C)c(C)c1 (stereo unspecified)
IC50 (Aminopeptidase N [1]): 1.4 µM

CCCCC(N)P(=O)(O)Oc1cc(C)ccc1C (stereo unspecified)
IC50 (Aminopeptidase N [1]): 200 µM

CCC(N)P(=O)(O)O (stereo unspecified)
IC50 (Aminopeptidase N [1]): 50 µM

CC(N)P(=O)(O)O (stereo unspecified)
IC50 (Aminopeptidase N [1]): 42 µM

CCCCCC(N)P(=O)(O)O (stereo unspecified)
IC50 (Aminopeptidase N [1]): 8.3 µM

CC(C)C(N)P(=O)(O)O (stereo unspecified)
IC50 (Aminopeptidase N [1]): 104 µM

CC(C)CC(N)P(=O)(O)O (stereo unspecified)
IC50 (Aminopeptidase N [1]): 37 µM
Ki (Aminopeptidase N [2]): 53 µM

NC(c1ccccc1)P(=O)(O)O (stereo unspecified) [AMINO(PHENYL)METHYLPHOSPHONIC ACID]
IC50 (Aminopeptidase N [1]): 220 µM

CC(C)C[C@H](NC(=O)[C@@H](O)[C@H](N)Cc1ccccc1)C(=O)O [UBENIMEX]
Activity (PANC-1 [6]): < 10%
Activity (HT-1080 [7]): < 10%

Source: ChEMBL document CHEMBL1156227, “New aromatic monoesters of alpha-aminoaralkylphosphonic acids as inhibitors of aminopeptidase N/CD13” (Bioorg Med Chem, 2010)
